According to ChEMBL document CHEMBL1155443, “Synthesis and evaluation of alpha-halogenated analogues of 3-(acetylhydroxyamino)propylphosphonic acid (FR900098) as antimalarials” (J Med Chem, 2010):
Calls of active or inactive are those of the source. No cut-off for these calls is given here.

What was measured:
Plasmodium berghei [1] = experiment: Antiplasmodial activity against Plasmodium berghei ANKA infected in mice (Mus musculus) assessed as mice (Mus musculus) survival at 50 mg/kg, intraperitoneal for 5 consecutive days measured on day 25 post parasitic infection; assay type: functional, organism-based; parameters: dose 50 mg/kg
Method in brief: (§1)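 P. berghei (GFP ANKA strain) acute mouse model; intraperitoneal dosing for 5 consecutive days (test compounds 50 mg/kg, chloroquine reference 10 mg/kg). Parasitaemia measured by flow cytometry (10 μL blood in 2000 μL PBS) on days 4, 7 and 14 in survivors, expressed as % reduction versus vehicle-treated infected controls. Survivors counted on days 7, 11, 14 and 25; mean survival time calculated.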

Plasmodium berghei [2] = experiment: Antiplasmodial activity against Plasmodium berghei ANKA infected in mice (Mus musculus) assessed as mice (Mus musculus) survival at 50 mg/kg, intraperitoneal for 5 consecutive days measured on day 14 post parasitic infection; assay type: functional, organism-based; parameters: dose 50 mg/kg
Method in brief: (§2)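 P. berghei GFP ANKA acute mouse model. Drug was given intraperitoneally once daily for 5 consecutive days, alongside vehicle-treated infected controls. Mice were watched for clinical and adverse signs and euthanized for welfare if signs became very severe. Surviving animals were counted per group on days 7, 11, 14 and 25, and mean survival time was calculated.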

Plasmodium berghei [3] = experiment: Antiplasmodial activity against Plasmodium berghei ANKA infected in mice (Mus musculus) assessed as mean survival time at 50 mg/kg, intraperitoneal for 5 consecutive days; assay type: functional; method in brief: as §1
Plasmodium berghei [4] = experiment: Antiplasmodial activity against Plasmodium berghei ANKA infected in mice (Mus musculus) assessed as mice (Mus musculus) survival at 50 mg/kg, intraperitoneal for 5 consecutive days measured on day 11 post parasitic infection; assay type: functional, organism-based; parameters: dose 50 mg/kg; method in brief: as §2
Plasmodium falciparum [5] = experiment: Antiplasmodial activity against Plasmodium falciparum Ghana by micro dilution assay; assay type: functional, organism-based
Method in brief: (§3)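 Intraerythrocytic P. falciparum, strains GHA and K1, in a microdilution assay; tested in duplicate.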

Plasmodium berghei [6] = experiment: Antiplasmodial activity against Plasmodium berghei ANKA infected in mice (Mus musculus) assessed as suppression of parasitaemia at 50 mg/kg, intraperitoneal for 5 consecutive days measured on day 4 post parasitic infection; assay type: functional; conditions: ip, 96 h; method in brief: as §1
Plasmodium falciparum [7] = experiment: Antiplasmodial activity against Plasmodium falciparum K1 by micro dilution assay; assay type: functional, organism-based; method in brief: as §3
Plasmodium berghei [8] = experiment: Antiplasmodial activity against Plasmodium berghei ANKA infected in mice (Mus musculus) assessed as suppression of parasitaemia at 50 mg/kg, intraperitoneal for 5 consecutive days measured on day 7 post parasitic infection; assay type: functional; conditions: ip, 168 h; method in brief: as §1
Plasmodium berghei [9] = experiment: Antiplasmodial activity against Plasmodium berghei ANKA infected in mice (Mus musculus) assessed as suppression of parasitaemia at 50 mg/kg, intraperitoneal for 5 consecutive days measured on day 14 post parasitic infection; assay type: functional; conditions: ip, 336 h; method in brief: as §1
Plasmodium falciparum [10] = experiment: Ratio of fosmidomycin IC50 to compound IC50 for Plasmodium falciparum K1; assay type: functional
[11] = Dissociation constant, pKa by NMR titration assay; assay type: physicochemical
Method in brief: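 The ³¹P NMR chemical shift was recorded across a range of pH values and plotted against pH. Each pKa was taken as the pH at the inflection point of the titration curve, with the second pKa the value of interest.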

Plasmodium berghei [12] = experiment: Antiplasmodial activity against Plasmodium berghei ANKA infected in mice (Mus musculus) assessed as mice (Mus musculus) survival at 50 mg/kg, intraperitoneal for 5 consecutive days measured on day 7 post parasitic infection; assay type: functional, organism-based; parameters: dose 50 mg/kg; method in brief: as §1
Plasmodium berghei [13] = experiment: Antiplasmodial activity against Plasmodium berghei ANKA infected in mice (Mus musculus) assessed as mice (Mus musculus) survival at 10 mg/kg, intraperitoneal for 5 consecutive days measured on day 14 post parasitic infection; assay type: functional, organism-based; parameters: dose 10 mg/kg; method in brief: as §2
Plasmodium berghei [14] = experiment: Antiplasmodial activity against Plasmodium berghei ANKA infected in mice (Mus musculus) assessed as mice (Mus musculus) survival at 10 mg/kg, intraperitoneal for 5 consecutive days measured on day 7 post parasitic infection; assay type: functional, organism-based; parameters: dose 10 mg/kg; method in brief: as §2
Plasmodium berghei [15] = experiment: Antiplasmodial activity against Plasmodium berghei ANKA infected in mice (Mus musculus) assessed as suppression of parasitaemia at 10 mg/kg, intraperitoneal for 5 consecutive days measured on day 4 post parasitic infection; conditions: ip, 96 h, read-out: INH
Plasmodium berghei [16] = experiment: Antiplasmodial activity against Plasmodium berghei ANKA infected in mice (Mus musculus) assessed as mean survival time at 10 mg/kg, intraperitoneal for 5 consecutive days; assay type: functional; method in brief: as §1
Plasmodium berghei [17] = experiment: Antiplasmodial activity against Plasmodium berghei ANKA infected in mice (Mus musculus) assessed as mice (Mus musculus) survival at 10 mg/kg, intraperitoneal for 5 consecutive days measured on day 11 post parasitic infection; assay type: functional, organism-based; parameters: dose 10 mg/kg; method in brief: as §2

SMILES | Activity (Plasmodium berghei [1]) | Activity (Plasmodium berghei [2]) | MST (Plasmodium berghei [3]) | Activity (Plasmodium berghei [4]) | IC50 (Plasmodium falciparum [5]) | inhibition in vivo at 50 mg/kg (Plasmodium berghei [6]) | IC50 (Plasmodium falciparum [7]) | inhibition in vivo at 50 mg/kg (Plasmodium berghei [8]) | inhibition in vivo at 50 mg/kg (Plasmodium berghei [9]) | Ratio IC50 (Plasmodium falciparum [10]) | pKa [11] | Activity (Plasmodium berghei [12]) | Activity (Plasmodium berghei [13]) | Activity (Plasmodium berghei [14]) | inhibition in vivo at 10 mg/kg (Plasmodium berghei [15]) | MST (Plasmodium berghei [16]) | Activity (Plasmodium berghei [17])
O=CN(O)CCC(c1ccc(Cl)c(Cl)c1)P(=O)(O)O (stereo not drawn) | inactive | inactive | 7 days | inactive | 600 nM | 46% | 160 nM | – | – | – | – | – | – | – | – | – | –
CN(O)C(=O)CCC(F)P(=O)(O)O.N.N (racemic) | inactive | – | 11.7 days | – | 730 nM | 85% | 310 nM | 42% | 41% | 5 | – | – | – | – | – | – | –
CC(=O)N(O)CCC(Cl)P(=O)(O)O.N.N (racemic) | – | – | – | – | 820 nM | – | 300 nM | – | – | 5 | ≤ 6 | – | – | – | – | – | –
CC(=O)N(O)CCC(F)P(=O)(O)O.N.N (racemic) | inactive | – | 15.8 days | – | 700 nM | 88% | 290 nM | 62% | 32% | 5 | ≤ 6 | Active | – | – | – | – | –
CCN(CC)CCCC(C)Nc1ccnc2cc(Cl)ccc12 (stereo not drawn) [CHLOROQUINE] | – | – | – | – | – | – | – | – | – | – | – | – | Active | Active | 100% | 20.7 days | Active
O=CN(O)CCCP(=O)(O)O [FOSMIDOMYCIN] | – | – | 11.5 days | – | – | 82% | 1730 nM | – | – | – | – | Active | – | – | – | – | –
CC(=O)N(O)CCCP(=O)(O)O [FR-900098] | – | – | 10.8 days | – | – | 93% | 420 nM | – | – | – | 7.35 | Active | – | – | – | – | –
